High-throughput results from PubChem.
TAAR1 agonist: human TAAR1 agonism; AID 624467; activation, % at 3 µM; CHO RD-HGA16 TAAR1, Fluo-8 calcium fluorescence; vehicle wells 0%, saturating PEA agonist 100%; 360,000 tested, 0.99% active; Q96RJ0;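 active = activation above the mean activation of all test compounds in the run plus 3 SD, cut at about 38% in these data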
Target sequence (Q96RJ0 whole entry, looked up): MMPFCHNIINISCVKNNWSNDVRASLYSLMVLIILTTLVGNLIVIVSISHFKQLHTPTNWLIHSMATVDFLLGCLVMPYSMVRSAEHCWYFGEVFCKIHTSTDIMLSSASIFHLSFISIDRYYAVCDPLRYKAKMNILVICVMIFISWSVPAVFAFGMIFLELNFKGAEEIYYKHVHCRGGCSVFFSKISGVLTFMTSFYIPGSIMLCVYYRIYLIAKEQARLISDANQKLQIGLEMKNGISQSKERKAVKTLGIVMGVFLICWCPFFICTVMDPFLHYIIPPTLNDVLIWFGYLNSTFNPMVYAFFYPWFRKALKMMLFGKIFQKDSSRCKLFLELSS
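Benchmarks: low control DMSO, high control PEA (EC100); System: CHO RD-HGA16 cells carrying human TAAR1 plus Gα16; Detection: Fluo-8 fluorescence, 5 s baseline then 140 s kinetic read; Schedule: 17-24 h plating, Fluo-8 75 min 37 °C, 30 min RT; Read-out basis: % activation from peak over basal fluorescence ratio, DMSO-to-PEA scaled.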
TAAR1 antag: antagonists of human TAAR1; CHO RD-HGA16 TAAR1, Fluo-8 calcium fluorescence, antagonist; inhibition, % at 3 µM; 360,000 tested, 1.5% active; AID 624466;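 active = inhibition above a per-plate cutoff, the mean inhibition of test compounds on that plate plus 3 SD, cut at about 49% in these data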
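Test system: RD-HGA16 CHO cells with stable hTAAR1 and Gα16 / Probe or stimulus: EC80 β-phenethylamine stimulus / Times: seeding 17-24 h prior, 75-min 37 °C, 30-min RT dye loading / Detection: Fluo-8 calcium-sensitive fluorescence / Read-out basis: % inhibition scaled between DMSO and EC80 PEA controls / Repeats: singlicate, one well per test compound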
OX1R antag-1: OX1R (human) antagonism; O43613; OX1R-expressing cells, FRET antagonist read-out; inhibition, % at 6.6 µM; 330,000 tested, 1.8% active; in the data active = inhibition mostly above about 38%, no sharp cut-off; inactive = mostly below about 40%
Target sequence (O43613 whole entry, looked up): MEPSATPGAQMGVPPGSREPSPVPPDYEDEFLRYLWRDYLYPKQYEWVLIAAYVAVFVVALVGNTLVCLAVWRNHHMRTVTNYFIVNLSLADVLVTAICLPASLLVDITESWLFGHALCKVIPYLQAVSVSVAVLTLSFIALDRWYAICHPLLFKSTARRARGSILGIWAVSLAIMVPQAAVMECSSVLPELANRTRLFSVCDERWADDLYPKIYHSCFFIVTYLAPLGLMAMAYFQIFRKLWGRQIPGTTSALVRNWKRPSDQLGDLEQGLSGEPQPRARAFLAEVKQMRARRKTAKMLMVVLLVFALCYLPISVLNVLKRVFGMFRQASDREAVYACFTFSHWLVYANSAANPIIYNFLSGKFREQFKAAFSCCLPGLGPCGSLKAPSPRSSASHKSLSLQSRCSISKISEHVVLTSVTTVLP
CHO parental Ca: counter-screen: ATP calcium response change in parental CHO cells; 330,000 tested, 0.63% active; inhibition, % at 5.6 µM; parental CHO-K1, ATP-induced calcium, Fluo-8 fluorescence;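 active = inhibition above that plate's mean sample inhibition plus 3 SD, cut at about 26% in these data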
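Measured by: calcium-sensitive Fluo-8 fluorescence / Test system: CHO parental line / Controls: ATP-challenged DMSO wells low, unchallenged DMSO wells high / Measure: % inhibition / Compound: single nominal dose of 5.6 µM per compound / Replicates: single well per compound, no replicates / Reagent: ATP as calcium-mobilizing challenge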
OX1R antag-2: antagonists of human orexin 1 receptor; AID 434989; CHO/OX1R cells, Fluo-8 calcium fluorescence, orexin A; 330,000 tested, 0.43% active; O43613; inhibition, % at 5 µM;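 active = inhibition above its plate's threshold, mean inhibition of all tested compounds on the plate plus 3 SD, cut at about 37% in these data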
Each line names hits and unclear results; the compound was inactive in the other large screens. A selection: hits, their analogues and other compounds. The true share with any hit is near 3.9%.

Cc1cc(N2CCC(C)CC2)nc(SCC(=O)c2ccccc2)n1	TAAR1 antag 54
COC(=O)CC1C(=O)NCCN1C(=O)c1cc(OC)c(OC)cc1OC (stereo not given)	CHO parental Ca 29.8
COc1ccc(-c2cc(C(=O)Nc3ccc(S(=O)(=O)Nc4ncccn4)cc3)c3ccccc3n2)cc1	none
COc1ccc(/C=N/NC(=O)c2sc3nc(C)cc(C)c3c2N)cc1	none
O=C(COC(=O)c1cc2ccccc2cc1O)Nc1ccccc1F	none
Cc1nn(-c2cc(C(F)(F)F)ccc2Cl)c2nc(C(Cl)(Cl)Cl)[nH]c(=O)c12	OX1R antag-1 40
COc1ccccc1-c1cccc(-c2nc(C(=O)Nc3nccs3)cc3c2[C@@H](CCO)N(C(=O)CC2CC2)C3)c1	TAAR1 antag 51 (no result: OX1R antag-1, CHO parental Ca, OX1R antag-2)
COc1cc(/C=C2/SC(=S)N(Cc3ccccc3)C2=O)ccc1O	TAAR1 agonist 44, CHO parental Ca 33
COC(=O)c1cn(-c2ccccc2)nc1-c1ccc(OC)cc1	none
Cc1ccc(C(=O)OCC(=O)N(Cc2ccccc2)C(C)C)cc1C	OX1R antag-1 36
CCc1cc2c(=O)[nH]c(Cc3ccccc3)nc2s1	CHO parental Ca 43
COc1ccc(NC(=O)c2sc(-c3ccccc3)nc2C)c(OC)c1	OX1R antag-1 43.4
CNC12CCc3cc(OC)c(OC)c(c31)-c1cc3c(cc1C2)OCO3 (stereo not given)	none (no result: OX1R antag-1, CHO parental Ca, OX1R antag-2)
CN(C)c1cccc(/C=C(\C#N)c2ccccc2)c1	CHO parental Ca 37.8
O=C(Nc1ccccc1F)C1CCCN1S(=O)(=O)c1cccc2nsnc12 (stereo not given)	OX1R antag-1 68.2
Cc1cccn2c(=O)c3cc(C(=O)NCCc4ccccc4)c(=N)n(CCCn4ccnc4)c3nc12	OX1R antag-1 59
CCOc1ccc(NC(=O)CN(C)C(=O)c2cc(-c3ccc(OC)cc3)nc3ccccc23)cc1OCC	TAAR1 antag 56
O=C(NCCc1ccccc1)c1ccc(CS(=O)(=O)c2ccc(Br)cc2)o1	none
COc1ccc(CCN2C(=O)C(Oc3ccccc3C)C2c2ccc3c(c2)OCO3)cc1OC (stereo not given)	TAAR1 antag 55
COC(=O)[C@]12C[C@H](CC(=O)NCC34CC5CC(CC(C5)C3)C4)C(=O)N(Cc3ccc4c(c3)OCO4)C1=C[C@H](C(C)(C)C)O[C@@H]2C	none (no result: OX1R antag-1, CHO parental Ca, OX1R antag-2)
COCCNc1nc(Nc2ccc(C(=O)OC)cc2)c2sccc2n1	none (no result: OX1R antag-1, CHO parental Ca, OX1R antag-2)
C=CCNC(=O)O/N=C/c1csc([N+](=O)[O-])c1	OX1R antag-1 41.9
Cc1ccc(SC[C@H](Cc2ccccc2)N2CCN(CC(C)C)CCC2=O)cc1	none
CN(C)c1ccc2c(c1)Sc1cc(N(C)C)ccc1N2C(=O)c1ccccc1	CHO parental Ca 38.2
Cc1oc2c(c1C(=O)N1CCC(C)CC1)C(=O)c1ccccc1C2=O	OX1R antag-1 66.7
CC(OC(=O)c1ccc(O)cc1)C(=O)Nc1ccc(Oc2ccccc2)cc1 (stereo not given)	TAAR1 antag 49.4
CCn1c(SCC(=O)N(C)CC(=O)Nc2cccc(OC)c2)nnc1-c1ccco1	OX1R antag-1 40
c1ccc2nc3c(nc2c1)c1ccccc1n3CCN1CCOCC1	OX1R antag-1 49
CCOc1ccc(NC(=O)CN(C)C(=O)c2cc(-c3cccs3)nn2-c2ccccc2)cc1OCC	none
N#C/C(=C1/C(=O)Nc2ccc(Br)cc21)c1ccccn1	none
CC1(C)OC(=O)C2=C(C[C@@H](CCOCc3ccccc3)O[C@@H]2c2ccc(F)cc2)O1	none (no result: OX1R antag-1, CHO parental Ca, OX1R antag-2)
CCO[C@@H]1OC(C(=O)NCc2ccccc2)=C[C@H](c2ccc3c(c2)OCO3)[C@H]1CCCO	none
COC(=O)C1=C(C)N(Cc2ccccc2)C(=NCc2cccc(C(F)(F)F)c2)N[C@H]1c1cccc(F)c1	TAAR1 agonist 41.5
CCc1nc2c(OCc3ccc(Cl)cc3Cl)cccn2c1N(C)C(=O)CC(C)C	none (no result: OX1R antag-1, CHO parental Ca, OX1R antag-2)
COc1ccc(-n2nc(C(=O)NCC(=O)N3CCN(c4ccccc4OC)CC3)c3ccccc3c2=O)cc1OC	TAAR1 antag 52
O=C1N=C(N2CCOCC2)S/C1=C\c1cccnc1	OX1R antag-1 37
C=CCn1c(SCC)nc(O)cc1=O	none
O=C(CSc1ccccc1)NC1=NCCS1	none
COc1ccccc1C(C(=O)c1ccccc1)c1ccc(O)cc1 (stereo not given)	none (no result: OX1R antag-1, CHO parental Ca, OX1R antag-2)
CC(=O)Nc1ccc(S(=O)(=O)N(Cc2ccccc2)C(C)C)cc1	OX1R antag-1 43
Cn1c(=O)c2c(nc(NCc3ccc4c(c3)OCO4)n2Cc2ccc(F)cc2)n(C)c1=O	CHO parental Ca 22
C=CCCCN(Cc1ccccc1)S(=O)(=O)c1ccccc1Br	CHO parental Ca 44
O=C(C1=C(O)C(=O)N(CCN2CCOCC2)C1c1ccccn1)c1cccs1 (stereo not given)	OX1R antag-1 58.9
COC(=O)C1=CN(c2ccc(OC)cc2OC)C(N)=C(C#N)C1c1cccc([N+](=O)[O-])c1 (stereo not given)	none (no result: OX1R antag-1, CHO parental Ca, OX1R antag-2)
COc1cccc(C(NC(C)=O)c2nc(-c3csc4ccccc34)cs2)c1 (stereo not given)	none (no result: OX1R antag-1, CHO parental Ca, OX1R antag-2)
Cc1cc(N)n2ncc(-c3cccc(Br)c3)c2n1	OX1R antag-1 43
Cc1nc2ccc(NC(=O)c3ccc(Cl)c(S(=O)(=O)N(C)c4ccccc4)c3)cc2s1	TAAR1 antag 51, CHO parental Ca 41
CCCC[n+]1c2ccccc2cc2ccccc21	OX1R antag-1 47.9
O=C(Nc1ccc(Cl)c(Cl)c1)Nc1nccs1	TAAR1 agonist 43
O=C1NC[C@H](CCCCN2C[C@H](Cc3ccc(O)cc3)N(Cc3ccccc3)C(=O)C2=O)N(CC2CCCCC2)C1=O	none (no result: OX1R antag-1, CHO parental Ca, OX1R antag-2)
Cc1ccccc1NC1=C/C(=N\S(=O)(=O)c2cccs2)c2ccccc2C1=O	none
O=C(NNC(=O)C1CC1)c1cccc([N+](=O)[O-])c1	none (no result: OX1R antag-1, CHO parental Ca, OX1R antag-2)
CC(C)Cn1c(N)c(C(=O)COC(=O)CCc2nc3ccccc3c(=O)[nH]2)c(=O)n(C)c1=O	none
O=C(CSc1nnc(-c2cccs2)n1Cc1ccccc1)NCc1ccc2c(c1)OCO2	OX1R antag-1 62
COc1ccc(CCN2Cc3c(cccc3[N+](=O)[O-])C2=O)cc1OC	OX1R antag-1 37.6
COc1cc(CN(CC(C)C)S(=O)(=O)c2ccccc2Br)cc(OC)c1	OX1R antag-1 33.5
CC(C)[C@H](NC(=O)OCc1ccccc1)C(=O)OCC(=O)NCCc1ccccc1	none
CC(C)N(CCCNC(=O)Cn1c(=O)c2cccn2c2ccccc21)Cc1ccccc1	OX1R antag-1 66.3
O=C(c1ccoc1)N1CCC2(CC1)Oc1ccc(Cl)cc1C(=O)C21CC(c2ccccc2)=NO1 (stereo not given)	none
O=C(c1cc2sccc2n1Cc1ccccc1)N1CCN(c2nc3ccccc3s2)CC1	CHO parental Ca 35
